From ChEMBL document CHEMBL4229342, “Synthesis of novel proxyphylline derivatives with dual Anti-Candida albicans and anticancer activity” (Eur J Med Chem, 2018)

Tests used:
Assay type in all cases: functional
Candida albicans [1] = test: Fungicidal activity against Candida albicans ATCC 90028 assessed as log reduction in cell viability at 16 ug/ml after 48 hrs at 35 degC
How it was run: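 MFC assay on C. albicans ATCC 90028 following M27-A3, at the molar equivalent of 16 µg/mL. CFU of treated cells were compared with CFU of the untreated inoculum. Activity is given as lg R = lg CFU/mL control − lg CFU/mL treated, and lg R ≥3 was defined as fungicidal. Values are means of two independent experiments.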

CCRF-CEM [2] = test: Antiproliferative activity against human CCRF-CEM cells assessed as cell viability at 200 uM after 72 hrs by MTT assay; conditions: read-out: Activity
How it was run: (§1)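 MTT viability assay in CCRF-CEM and MCF-7 cells after 72 h exposure at 25, 50, 100 and 200 µM. Results are relative to control cells without inhibitor in 0.5% DMSO. Done in triplicate; values are means ± SD of three independent experiments.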

Candida albicans [3] = test: Growth inhibition of Candida albicans ATCC 90028 at 1 ug/ml incubated for 4 hrs at 35 degC by broth microdilution method relative to control; conditions: ATCC 90028, 4 h, read-out: GI
MCF7 [4] = test: Antiproliferative activity against human MCF7 cells assessed as cell viability at 100 uM after 72 hrs by MTT assay; conditions: MCF7, 72 h, read-out: Activity; how it was run: as §1
Candida albicans [5] = test: Growth inhibition of Candida albicans ATCC 90028 at 16 ug/ml incubated for 18 hrs at 35 degC by broth microdilution method relative to control; conditions: ATCC 90028, 18 h, read-out: GI
Candida albicans [6] = test: Growth inhibition of Candida albicans ATCC 90028 at 0.125 ug/ml incubated for 18 hrs at 35 degC by broth microdilution method relative to control; conditions: ATCC 90028, 18 h, read-out: GI
CCRF-CEM [7] = test: Antiproliferative activity against human CCRF-CEM cells assessed as cell viability at 25 uM after 72 hrs by MTT assay; conditions: read-out: Activity; how it was run: as §1
Candida albicans [8] = test: Growth inhibition of Candida albicans ATCC 90028 at 0.0625 ug/ml incubated for 4 hrs at 35 degC by broth microdilution method relative to control; conditions: ATCC 90028, 4 h, read-out: GI
Candida albicans [9] = test: Growth inhibition of Candida albicans ATCC 90028 at 0.25 ug/ml incubated for 4 hrs at 35 degC by broth microdilution method relative to control; conditions: ATCC 90028, 4 h, read-out: GI
Candida albicans [10] = test: Growth inhibition of Candida albicans ATCC 90028 at 0.0313 ug/ml incubated for 4 hrs at 35 degC by broth microdilution method relative to control; conditions: ATCC 90028, 4 h, read-out: GI
Candida albicans [11] = test: Growth inhibition of Candida albicans ATCC 90028 at 0.125 ug/ml incubated for 4 hrs at 35 degC by broth microdilution method relative to control; conditions: ATCC 90028, 4 h, read-out: GI
Candida albicans [12] = test: Growth inhibition of Candida albicans ATCC 90028 at 4 ug/ml incubated for 18 hrs at 35 degC by broth microdilution method relative to control; conditions: ATCC 90028, 18 h, read-out: GI
Candida albicans [13] = test: Growth inhibition of Candida albicans ATCC 90028 at 0.0313 ug/ml incubated for 18 hrs at 35 degC by broth microdilution method relative to control; conditions: ATCC 90028, 18 h, read-out: GI
Candida albicans [14] = test: Growth inhibition of Candida albicans ATCC 90028 at 1 ug/ml incubated for 18 hrs at 35 degC by broth microdilution method relative to control; conditions: ATCC 90028, 18 h, read-out: GI
Candida albicans [15] = test: Growth inhibition of Candida albicans ATCC 90028 at 0.5 ug/ml incubated for 4 hrs at 35 degC by broth microdilution method relative to control; conditions: ATCC 90028, 4 h, read-out: GI
CCRF-CEM [16] = test: Antiproliferative activity against human CCRF-CEM cells assessed as cell viability at 50 uM after 72 hrs by MTT assay; conditions: read-out: Activity; how it was run: as §1
Candida albicans [17] = test: Growth inhibition of Candida albicans ATCC 90028 at 2 ug/ml incubated for 18 hrs at 35 degC by broth microdilution method relative to control; conditions: ATCC 90028, 18 h, read-out: GI
Candida albicans [18] = test: Growth inhibition of Candida albicans ATCC 90028 at 2 ug/ml incubated for 4 hrs at 35 degC by broth microdilution method relative to control; conditions: ATCC 90028, 4 h, read-out: GI
CCRF-CEM [19] = test: Antiproliferative activity against human CCRF-CEM cells assessed as cell viability at 100 uM after 72 hrs by MTT assay; conditions: read-out: Activity; how it was run: as §1
Candida albicans [20] = test: Growth inhibition of Candida albicans ATCC 90028 at 0.5 ug/ml incubated for 18 hrs at 35 degC by broth microdilution method relative to control; conditions: ATCC 90028, 18 h, read-out: GI
MCF7 [21] = test: Antiproliferative activity against human MCF7 cells assessed as cell viability at 25 uM after 72 hrs by MTT assay; conditions: MCF7, 72 h, read-out: Activity; how it was run: as §1
MCF7 [22] = test: Antiproliferative activity against human MCF7 cells assessed as cell viability at 50 uM after 72 hrs by MTT assay; conditions: MCF7, 72 h, read-out: Activity; how it was run: as §1
Candida albicans [23] = test: Growth inhibition of Candida albicans ATCC 90028 at 8 ug/ml incubated for 18 hrs at 35 degC by broth microdilution method relative to control; conditions: ATCC 90028, 18 h, read-out: GI
Candida albicans [24] = test: Growth inhibition of Candida albicans ATCC 90028 at 0.25 ug/ml incubated for 18 hrs at 35 degC by broth microdilution method relative to control; conditions: ATCC 90028, 18 h, read-out: GI
Candida albicans [25] = test: Growth inhibition of Candida albicans ATCC 90028 at 16 ug/ml incubated for 48 hrs at 35 degC by broth microdilution method relative to control; conditions: ATCC 90028, 48 h, read-out: GI
Candida albicans [26] = test: Growth inhibition of Candida albicans ATCC 90028 at 8 ug/ml incubated for 4 hrs at 35 degC by broth microdilution method relative to control; conditions: ATCC 90028, 4 h, read-out: GI
MCF7 [27] = test: Antiproliferative activity against human MCF7 cells assessed as cell viability at 200 uM after 72 hrs by MTT assay; conditions: MCF7, 72 h, read-out: Activity; how it was run: as §1
Candida albicans [28] = test: Growth inhibition of Candida albicans ATCC 90028 at 8 ug/ml incubated for 48 hrs at 35 degC by broth microdilution method relative to control; conditions: ATCC 90028, 48 h, read-out: GI
Candida albicans [29] = test: Growth inhibition of Candida albicans ATCC 90028 at 0.0625 ug/ml incubated for 18 hrs at 35 degC by broth microdilution method relative to control; conditions: ATCC 90028, 18 h, read-out: GI

Row | Structure (SMILES) | log(activity) (Candida albicans [1]) | viability at 200 µM (CCRF-CEM [2]) [%] | inhibition of growth at 1 µg/mL (Candida albicans [3]) [%] | viability at 100 µM (MCF7 [4]) [%] | inhibition of growth at 16 µg/mL (Candida albicans [5]) [%] | inhibition of growth at 0.125 µg/mL (Candida albicans [6]) [%] | viability at 25 µM (CCRF-CEM [7]) [%] | inhibition of growth at 0.0625 µg/mL (Candida albicans [8]) [%] | inhibition of growth at 0.25 µg/mL (Candida albicans [9]) [%] | inhibition of growth at 0.0313 µg/mL (Candida albicans [10]) [%] | inhibition of growth at 0.125 µg/mL (Candida albicans [11]) [%] | inhibition of growth at 4 µg/mL (Candida albicans [12]) [%] | inhibition of growth at 0.0313 µg/mL (Candida albicans [13]) [%] | inhibition of growth at 1 µg/mL (Candida albicans [14]) [%] | inhibition of growth at 0.5 µg/mL (Candida albicans [15]) [%] | viability at 50 µM (CCRF-CEM [16]) [%] | inhibition of growth at 2 µg/mL (Candida albicans [17]) [%] | inhibition of growth at 2 µg/mL (Candida albicans [18]) [%] | viability at 100 µM (CCRF-CEM [19]) [%] | inhibition of growth at 0.5 µg/mL (Candida albicans [20]) [%] | other results
1 | CC(Cn1cnc2c1c(=O)n(C)c(=O)n2C)OC(=O)C(c1ccccc1)c1ccccc1 (stereo unspecified) | 0.1 | 2.5 | 99.4 | 67.3 | 99.9 | 100 | 84.8 | 99.3 | 99.1 | 99.9 | 99.8 | 100 | 100 | 99.6 | 99.1 | 33.1 | 99.8 | 99.2 | 30.5 | 99.6 | viability at 25 µM (MCF7 [21]): 89.5%; viability at 50 µM (MCF7 [22]): 75.2%; inhibition of growth at 8 µg/mL (Candida albicans [23]): 99.9%; inhibition of growth at 0.25 µg/mL (Candida albicans [24]): 99.3%; inhibition of growth at 16 µg/mL (Candida albicans [25]): 99.1%; inhibition of growth at 8 µg/mL (Candida albicans [26]): 99.2%; viability at 200 µM (MCF7 [27]): 43.5%; inhibition of growth at 8 µg/mL (Candida albicans [28]): 99.1%; inhibition of growth at 0.0625 µg/mL (Candida albicans [29]): 100%
2 | COC(C(=O)OC(C)Cn1cnc2c1c(=O)n(C)c(=O)n2C)c1ccc2ccccc2c1 (stereo unspecified) | 0.4 | 15 | 99 | 83.7 | 99.2 | 99.1 | 84.7 | 99.1 | 99.1 | 99.1 | 99 | 99 | 99 | 99.1 | 99.1 | 28.2 | 99 | 99.1 | 27.6 | 99.2 | viability at 25 µM (MCF7 [21]): 93.5%; viability at 50 µM (MCF7 [22]): 86.3%; inhibition of growth at 8 µg/mL (Candida albicans [23]): 99%; inhibition of growth at 0.25 µg/mL (Candida albicans [24]): 99%; inhibition of growth at 16 µg/mL (Candida albicans [25]): 99%; inhibition of growth at 8 µg/mL (Candida albicans [26]): 99%; viability at 200 µM (MCF7 [27]): 68.8%; inhibition of growth at 8 µg/mL (Candida albicans [28]): 99%; inhibition of growth at 0.0625 µg/mL (Candida albicans [29]): 99.1%
3 | CC(Cn1cnc2c1c(=O)n(C)c(=O)n2C)OC(=O)Sc1ccccc1 (stereo unspecified) | 0.1 | 0.5 | 99.5 | 69.9 | 99.8 | 99.5 | 53.9 | 99.1 | 99.5 | 99.3 | 99.1 | 99.8 | 99.8 | 99.9 | 99.4 | 37.1 | 100 | 99.3 | 14.5 | 99.9 | viability at 25 µM (MCF7 [21]): 86.8%; viability at 50 µM (MCF7 [22]): 81.9%; inhibition of growth at 8 µg/mL (Candida albicans [23]): 100%; inhibition of growth at 0.25 µg/mL (Candida albicans [24]): 100%; inhibition of growth at 16 µg/mL (Candida albicans [25]): 99.5%; inhibition of growth at 8 µg/mL (Candida albicans [26]): 99.5%; viability at 200 µM (MCF7 [27]): 43.1%; inhibition of growth at 8 µg/mL (Candida albicans [28]): 99.2%; inhibition of growth at 0.0625 µg/mL (Candida albicans [29]): 99.7%
4 | CC(Cn1cnc2c1c(=O)n(C)c(=O)n2C)OC(=O)CC(=O)c1ccccc1 (stereo unspecified) | 0.7 | 38.5 | 99.1 | 79.3 | 99.7 | 99.2 | 85.1 | 99.1 | 99 | 99.1 | 99 | 99.2 | 99.2 | 99.3 | 99 | 88.1 | 99.3 | 99.1 | 65.6 | 99.1 | viability at 25 µM (MCF7 [21]): 91.3%; viability at 50 µM (MCF7 [22]): 79.8%; inhibition of growth at 8 µg/mL (Candida albicans [23]): 99.8%; inhibition of growth at 0.25 µg/mL (Candida albicans [24]): 99.1%; inhibition of growth at 16 µg/mL (Candida albicans [25]): 99%; inhibition of growth at 8 µg/mL (Candida albicans [26]): 99.1%; viability at 200 µM (MCF7 [27]): 81.8%; inhibition of growth at 8 µg/mL (Candida albicans [28]): 99%; inhibition of growth at 0.0625 µg/mL (Candida albicans [29]): 99.2%
